Test results from publication PMC3346673 (Toxicological and environmental chemistry, 2012).
Several values for one entry are separate records, joined by “and”; a condition that tells them apart may be missing. Equal entries are not always repeated.

Legend:
[1] = Metabolic profiling with human liver microsomes; format: in vitro ADME; conditions: incubation with human liver microsomes, MS identification
Procedure, shortened: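 Test compound incubated with human or rat liver microsomes. Products separated by HPLC and identified by electrospray MS and MS:MS, using information-dependent acquisition on the parent ion, enhanced product ion scans, and linear ion trap scanning of trapped fragments.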

rats = experiment: 28 day repeated oral dose toxicity study with clinical chemistry and hematology; format: in vivo, rat (Wistar); conditions: for Ca^2+ / Cl^− / HCT / HGB / K^+ / Mg^2+ / Na^+ / Phosphorus / RBC: mean
Procedure, shortened: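 Male and female Wistar rats, 10 of each sex per group, gavaged daily for 28 days with the test compound suspended in corn oil at 0, 0.1, 0.5 or 1.0 g kg−1 body weight day−1.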

[2] = Biodistribution of NBMI in plasma and tissues after oral gavage; format: in vivo, rat (Sprague Dawley); conditions: for concentration at 1 h / concentration at 2 h / concentration at 8 h / concentration at 24 h: male, Sprague Dawley, rat, 100 mg kg^−1
Procedure, shortened: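 Twelve-hour-fasted male Sprague-Dawley rats were gavaged with 100 mg kg−1 test compound in corn oil, three per time point. Jugular-cannula blood was taken at 1, 2, 8 and 24 h into heparin and spun at 4°C; tissues were excised and weighed. Samples were DTT-reduced, then analysed by LC-MS:MS: Synergi Polar RP column, ammonium formate pH 3.5/acetonitrile gradient, ESI MRM.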

[3] = Plasma clearance after intravenous dosing; format: in vivo, rat (Sprague-Dawley)
Procedure, shortened: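 Male Sprague-Dawley rats received 1 mg kg−1 test compound intravenously. Plasma levels were measured by the biodistribution LC-MS:MS method: heparinised, chilled plasma, DTT reduction, then reversed-phase ammonium formate/acetonitrile gradient with ESI MRM detection.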

[4] = test system: aortic endothelial membranes in culture; conditions: aortic endothelial membranes in culture ref Secor et al. 2011; cited from earlier work
[5] = test system: rats injected with lethal doses of mercury chloride; experiment: Survival of young rats after lethal doses of mercury chloride; format: in vivo, rat (Sprague-Dawley)
Procedure, shortened: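 Thirty-six young male Sprague-Dawley rats (225–245 g) were split into three groups of 12. They received HgCl2 sc under the right abdominal skin at 1.0, 2.0 or 14 mg kg−1. Six per group then got test compound sc on the left side 20–25 min later in isotonic 25% DMSO:75% PBS: 528 micromoles for the two lower doses, 880 micromoles for the top dose.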

[6] = 0.1, 0.5 and 1.0 g kg^−1 day^−1 gavage, 28 days
[7] = females, 100 mg kg^−1, end of 28 day daily dosing
[8] = females, 500 mg kg^−1, end of 28 day daily dosing
[9] = females, 1000 mg kg^−1, end of 28 day daily dosing
[10] = males, 100 mg kg^−1, end of 28 day daily dosing
[11] = males, 500 mg kg^−1, end of 28 day daily dosing
[12] = males, 1000 mg kg^−1, end of 28 day daily dosing
[13] = iv 1 mg kg^−1, individual rats 1-3
[14] = iv 1 mg kg^−1, plasma, individual rats 1-3

O=C(NCCS)c1cccc(C(=O)NCCS)c1 [NBMI, N,N′-bis(2-mercaptoethyl)isophthalamide]
metabolites detected [1]: only two NBMI modified structures
deaths and clinical signs (rats; [6]): No deaths or abnormal weight loss, ataxia, loss of appetite
microscopic and histological analysis of organs (rats; [6]): None of their organs displayed changes indicating toxic effects
spleen finding (rats; [6]): mild to moderate B-cell proliferation
Ca^2+ (rats; [7]): 10.78 mg/dL
Cl^− (rats; [7]): 103 meq L^−1
HCT (rats; [7]): 43.7%
HGB (rats; [7]): 15.2 gm DL^−1
K^+ (rats; [7]): 4.81 meq L^−1
Mg^2+ (rats; [7]): 2.64 meq L^−1
Na^+ (rats; [7]): 142 meq L^−1
Phosphorus (rats; [7]): 7.82 mg/dL
RBC (rats; [7]): 8.0 mill UL^−1
Ca^2+ (rats; [8]): 10.89 mg/dL
Cl^− (rats; [8]): 105 meq L^−1
HCT (rats; [8]): 42%
HGB (rats; [8]): 15 gm DL^−1
K^+ (rats; [8]): 5.08 meq L^−1
Mg^2+ (rats; [8]): 2.72 meq L^−1
Na^+ (rats; [8]): 143 meq L^−1
Phosphorus (rats; [8]): 8.15 mg/dL
RBC (rats; [8]): 8.0 mill UL^−1
Ca^2+ (rats; [9]): 10.84 mg/dL
Cl^− (rats; [9]): 105 meq L^−1
HCT (rats; [9]): 40%
HGB (rats; [9]): 14 gm DL^−1
K^+ (rats; [9]): 4.89 meq L^−1
Mg^2+ (rats; [9]): 2.82 meq L^−1
Na^+ (rats; [9]): 144 meq L^−1
Phosphorus (rats; [9]): 8.49 mg/dL
RBC (rats; [9]): 7.6 mill UL^−1
Ca^2+ (rats; [10]): 10.64 mg/dL
Cl^− (rats; [10]): 105 meq L^−1
HCT (rats; [10]): 46.2%
HGB (rats; [10]): 15.6 gm DL^−1
K^+ (rats; [10]): 4.83 meq L^−1
Mg^2+ (rats; [10]): 2.58 meq L^−1
Na^+ (rats; [10]): 143 meq L^−1
Phosphorus (rats; [10]): 8.23 mg/dL
RBC (rats; [10]): 8.7 mill UL^−1
Ca^2+ (rats; [11]): 10.6 mg/dL
Cl^− (rats; [11]): 104 meq L^−1
HCT (rats; [11]): 45.1%
HGB (rats; [11]): 15.2 gm DL^−1
K^+ (rats; [11]): 5.03 meq L^−1
Mg^2+ (rats; [11]): 2.62 meq L^−1
Na^+ (rats; [11]): 144 meq L^−1
Phosphorus (rats; [11]): 8.42 mg/dL
RBC (rats; [11]): 8.3 mill UL^−1
Ca^2+ (rats; [12]): 10.53 mg/dL
Cl^− (rats; [12]): 106 meq L^−1
HCT (rats; [12]): 45.5%
HGB (rats; [12]): 15.5 gm DL^−1
K^+ (rats; [12]): 5.15 meq L^−1
Mg^2+ (rats; [12]): 2.56 meq L^−1
Na^+ (rats; [12]): 143 meq L^−1
Phosphorus (rats; [12]): 8.84 mg/dL
RBC (rats; [12]): 8.5 mill UL^−1
concentration at 1 h ([2]; bone marrow, po): 12.5 ± 7.4 ng/g
concentration at 2 h ([2]; bone marrow, po): 65.7 ± 51.6 ng/g
concentration at 8 h ([2]; bone marrow, po): 6.88 ± 0.62 ng/g
concentration at 24 h ([2]; bone marrow, po): 3.76 ± 0.77 ng/g
concentration at 1 h ([2]; brain, po): 6.1 ± 2.6 ng/g
concentration at 2 h ([2]; brain, po): 51.8 ± 43.9 ng/g
concentration at 8 h ([2]; brain, po): 2.57 ± 0.34 ng/g
concentration at 24 h ([2]; brain, po): 2.09 ± 0.41 ng/g
concentration at 1 h ([2]; kidney, po): 61.3 ± 42.7 ng/g
concentration at 2 h ([2]; kidney, po): 145 ± 89.9 ng/g
concentration at 8 h ([2]; kidney, po): 45.1 ± 3.4 ng/g
concentration at 24 h ([2]; kidney, po): 36.9 ± 3.7 ng/g
concentration at 1 h ([2]; liver, po): 165 ± 144 ng/g
concentration at 2 h ([2]; liver, po): 272 ± 274 ng/g
concentration at 8 h ([2]; liver, po): 23.3 ± 2.2 ng/g
concentration at 24 h ([2]; liver, po): 14.2 ± 2.3 ng/g
concentration at 1 h ([2]; plasma, po): 588 ± 90 ng/mL
concentration at 2 h ([2]; plasma, po): 883 ± 216 ng/mL
concentration at 8 h ([2]; plasma, po): 391 ± 14 ng/mL
concentration at 24 h ([2]; plasma, po): 118 ± 29 ng/mL
concentration at 1 h ([2]; small intestine, po): 7430 ± 3200 ng/g
concentration at 2 h ([2]; small intestine, po): 8530 ± 5320 ng/g
concentration at 8 h ([2]; small intestine, po): 1560 ± 826 ng/g
concentration at 24 h ([2]; small intestine, po): 1040 ± 396 ng/g
concentration at 1 h ([2]; spleen, po): 12.1 ± 5.2 ng/g
concentration at 2 h ([2]; spleen, po): 153 ± 129 ng/g
concentration at 8 h ([2]; spleen, po): 16.8 ± 1.5 ng/g
concentration at 24 h ([2]; spleen, po): 12.7 ± 2.7 ng/g
concentration at 1 h ([2]; subcutaneous fat, oral): 420 ± 419 ng/g
concentration at 2 h ([2]; subcutaneous fat, oral): 683 ± 531 ng/g
concentration at 8 h ([2]; subcutaneous fat, oral): 17.3 ± 7.4 ng/g
concentration at 24 h ([2]; subcutaneous fat, oral): 7 ± 0.7 ng/g
clearance from the body from peak values within 24 hours of ingestion ([2]; oral gavage): about 90%
time of highest concentration in plasma and all tissues ([2]; post ingestion, oral gavage): 2 h
clearance relative to liver blood flow of a typical rat (3.3 L hr^−1 kg^−1) ([3]; iv 1 mg kg^−1): approximately 30%
Plasma concentration ([3]; iv 1 mg kg^−1, 0.083 hr, individual rats 1-3): 535 ng/mL and 423 ng/mL
Plasma concentration ([3]; iv 1 mg kg^−1, 0.25 hr, individual rats 1-3): 320 ng/mL and 254 ng/mL
Plasma concentration ([3]; iv 1 mg kg^−1, 0.5 hr, individual rats 1-3): 228 ng/mL and 203 ng/mL
Plasma concentration ([3]; iv 1 mg kg^−1, 1 hr, individual rats 1-3): 155 ng/mL and 124 ng/mL
Plasma concentration ([3]; iv 1 mg kg^−1, 3 hr, individual rats 1-3): 84.1 ng/mL and 63.1 ng/mL
Plasma concentration ([3]; iv 1 mg kg^−1, 6 hr, individual rats 1-3): 32.7 ng/mL and 28.9 ng/mL
Plasma concentration ([3]; iv 1 mg kg^−1, 24 hr, individual rats 1-3): 6.6 ng/mL and 8.84 ng/mL and 3.7 ng/mL
Co, maximum plasma concentration extrapolated to t=0 [3, 13]: 633 ng/mL and 691 ng/mL and 545 ng/mL
Vss, steady state volume of distribution [3, 13]: 7.2 L/kg and 7.3 L/kg
Co, maximum plasma concentration extrapolated to t=0 ([3]; iv 1 mg kg^−1, mean): 623 ng/mL
CL, clearance [3, 14]: 15.2 mL/min/kg and 21 mL/min/kg
t1/2, half-life [3, 14]: 7.28 h and 5.42 h
concentration at 24 hr ([3]; male, Sprague-Dawley, rat, plasma, iv, 1 mg kg^−1, Plasma concentration, iv 1 mg kg^−1, 24 hr, mean): 6.38 ng/mL
clearance ([3]; male, Sprague-Dawley, rat, plasma, iv, 1 mg/kg, CL, clearance, iv 1 mg kg^−1, plasma, mean): 16.8 mL/min/kg
Vd ([3]; male, Sprague-Dawley, rat, plasma, iv, 1 mg/kg, Vss, steady state volume of distribution, iv 1 mg kg^−1, mean): 6.7 L/kg
half-life ([3]; male, Sprague-Dawley, rat, plasma, iv, 1 mg/kg, t1/2, half-life, iv 1 mg kg^−1, plasma, mean): 6.18 h
prevention of damage induced by mercury exposure [4]: very effective prevention of the damage induced by mercury exposure
toxicity on membrane integrity [4]: no toxicity on membrane integrity
PERCENT SURVIVAL ([5]; HgCl2 1 mg kg^−1 sc, NBMI 528 micromoles (150 mg) kg^−1 sc, 0 hrs): 100%
PERCENT SURVIVAL ([5]; HgCl2 1 mg kg^−1 sc, NBMI 528 micromoles (150 mg) kg^−1 sc, 6 hrs): 100%
PERCENT SURVIVAL ([5]; HgCl2 1 mg kg^−1 sc, NBMI 528 micromoles (150 mg) kg^−1 sc, 12 hrs): 100%
PERCENT SURVIVAL ([5]; HgCl2 1 mg kg^−1 sc, NBMI 528 micromoles (150 mg) kg^−1 sc, 24 hrs): 100%
PERCENT SURVIVAL ([5]; HgCl2 1 mg kg^−1 sc, NBMI 528 micromoles (150 mg) kg^−1 sc, 48 hrs): 100%
PERCENT SURVIVAL ([5]; HgCl2 1 mg kg^−1 sc, NBMI 528 micromoles (150 mg) kg^−1 sc, 72 hrs): 100%
PERCENT SURVIVAL ([5]; HgCl2 2 mg kg^−1 sc, NBMI 528 micromoles (150 mg) kg^−1 sc, 0 hrs): 100%
PERCENT SURVIVAL ([5]; HgCl2 2 mg kg^−1 sc, NBMI 528 micromoles (150 mg) kg^−1 sc, 6 hrs): 100%
PERCENT SURVIVAL ([5]; HgCl2 2 mg kg^−1 sc, NBMI 528 micromoles (150 mg) kg^−1 sc, 12 hrs): 100%
PERCENT SURVIVAL ([5]; HgCl2 2 mg kg^−1 sc, NBMI 528 micromoles (150 mg) kg^−1 sc, 24 hrs): 100%
PERCENT SURVIVAL ([5]; HgCl2 2 mg kg^−1 sc, NBMI 528 micromoles (150 mg) kg^−1 sc, 48 hrs): 100%
PERCENT SURVIVAL ([5]; HgCl2 2 mg kg^−1 sc, NBMI 528 micromoles (150 mg) kg^−1 sc, 72 hrs): 100%
PERCENT SURVIVAL ([5]; HgCl2 14 mg kg^−1 sc, NBMI 880 micromoles (250 mg) kg^−1 sc, 0 hrs): 100%
PERCENT SURVIVAL ([5]; HgCl2 14 mg kg^−1 sc, NBMI 880 micromoles (250 mg) kg^−1 sc, 6 hrs): 100%
PERCENT SURVIVAL ([5]; HgCl2 14 mg kg^−1 sc, NBMI 880 micromoles (250 mg) kg^−1 sc, 12 hrs): 100%
PERCENT SURVIVAL ([5]; HgCl2 14 mg kg^−1 sc, NBMI 880 micromoles (250 mg) kg^−1 sc, 24 hrs): 100%
PERCENT SURVIVAL ([5]; HgCl2 14 mg kg^−1 sc, NBMI 880 micromoles (250 mg) kg^−1 sc, 48 hrs): 67%
PERCENT SURVIVAL ([5]; HgCl2 14 mg kg^−1 sc, NBMI 880 micromoles (250 mg) kg^−1 sc, 72 hrs): 67%
condition of the surviving rats on long term observation ([5]; surviving 16 rats from all groups observed for three months): No adverse effects were noted
